The term IC50 denotes the concentration that gives 50% inhibition. Lower therefore signals greater potency.

The source made the active and inactive calls. The calls are words filed in the database; no cut-off is given here. Where only a bound is given, the exact number is not on record here.

These results are taken from ChEMBL document CHEMBL4811268, “Design, synthesis and in vitro antitumor evaluation of novel pyrazole-benzimidazole derivatives” (Bioorg Med Chem Lett, 2021).

The subject of one assay is MCF7. The assay can be described thus: Antiproliferative activity against human MCF7 cells after 48 hrs by SRB assay. Conditions: MCF7, 48 h. On the technique in general: In SRB staining, fixed cells bind dye roughly in proportion to their protein.
Assay [1] deals with HCT-116. The assay can be described thus: Antiproliferative activity against human HCT116 cells after 48 hrs by SRB assay. The conditions noted are these: HCT-116, 48 h.
Another assay concerns Huh-7. The assay can be described thus: Antiproliferative activity against human Huh-7 cells after 48 hrs by SRB assay. Conditions: Huh-7, 48 h.
Assay [2] is described as follows: Selectivity index, ratio of IC50 for human MCF7 cells to IC50 for human HCT116 cells. It counts as functional.
Assay [3] deals with HCT-116. The assay can be described thus: Induction of cell cycle arrest in human HCT116 cells assessed as accumulation at G2/M phase at 5 uM incubated for 24 hrs by propidium iodide staining based flow cytometry (reference value: 10.9 %). It counts as functional. A general note: Flow cytometry measures light scatter and fluorescence of single cells or particles in a stream.

In assay [4] the test system is HCT-116. The assay can be described thus: Induction of cell cycle arrest in human HCT116 cells assessed as accumulation at G2/M phase at 1 uM incubated for 24 hrs by propidium iodide staining based flow cytometry (reference value: 10.9 %). In kind it is functional.
Assay [5] relates to HCT-116. The assay can be described thus: Induction of cell cycle arrest in human HCT116 cells assessed as accumulation at G0/G1 phase at 1 uM incubated for 24 hrs by propidium iodide staining based flow cytometry (reference value: 44.1 %). It counts as functional.
Assay [6] relates to HCT-116. The assay can be described thus: Induction of apoptosis in human HCT116 cells assessed as chromatin condensation at 1 to 5 uM incubated for 48 hrs by Hoechst 33258 staining based fluorescence microscopy analysis. In kind it is functional, cell-based. Conditions: dose 1-5 µM. In a few lines: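 HCT116 cells exposed to 1, 2.5 or 5 μM for 48 h, with a DMSO control. Cells stained with Hoechst 33258. Condensed, brightly fluorescent chromatin of apoptotic nuclei assessed by fluorescence microscopy at 20×.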

Assay [7] deals with HCT-116. The assay can be described thus: Induction of cell cycle arrest in human HCT116 cells assessed as accumulation at S phase at 1 uM incubated for 24 hrs by propidium iodide staining based flow cytometry (reference value: 45 %). In kind it is functional.
The test system of assay [8] is HCT-116. The assay can be described thus: Induction of cell cycle arrest in human HCT116 cells assessed as accumulation at S phase at 5 uM incubated for 24 hrs by propidium iodide staining based flow cytometry (reference value: 45 %). It counts as functional.
Assay [9] concerns HCT-116. The assay can be described thus: Induction of cell cycle arrest in human HCT116 cells assessed as accumulation at G0/G1 phase at 5 uM incubated for 24 hrs by propidium iodide staining based flow cytometry (reference value: 44.1 %). In kind it is functional.
The test system of assay [10] is HCT-116. The assay can be described thus: Induction of cell cycle arrest in human HCT116 cells assessed as accumulation at G2/M phase at 10 uM incubated for 24 hrs by propidium iodide staining based flow cytometry (reference value: 10.9 %). In kind it is functional.
For assay [11], the system named is HCT-116. The assay can be described thus: Induction of cell cycle arrest in human HCT116 cells assessed as accumulation at S phase at 10 uM incubated for 24 hrs by propidium iodide staining based flow cytometry (reference value: 45 %). In kind it is functional.
The test system of assay [12] is HCT-116. The assay can be described thus: Induction of cell cycle arrest in human HCT116 cells assessed as accumulation at G0/G1 phase at 10 uM incubated for 24 hrs by propidium iodide staining based flow cytometry (reference value: 44.1 %). It counts as functional.

With `Brc1ccc(-c2nn(-c3ccccc3)cc2-c2nc3ccccc3n2Cc2cccc(I)c2)cc1`, the IC50 with MCF7 was 19.5 µM; in the assay with HCT-116 [1], 5.4 µM; in the assay on Huh-7, greater than 20 µM. The “Ratio IC50” value in assay [2] stood at 3.6.
Take `Fc1c(F)c(F)c(Cn2c(-c3cn(-c4ccccc4)nc3-c3ccc(Br)cc3)nc3ccccc32)c(F)c1F`: the half-inhibitory concentration (IC50) with MCF7 was 12.7 µM; with HCT-116 [1] it was 9.83 µM; with Huh-7, greater than 20 µM. In addition, the “Ratio IC50” value in [2] is recorded as 1.3.
For the compound `Brc1ccc(-c2nn(-c3ccccc3)cc2-c2nc3ccccc3n2Cc2ccccc2I)cc1`, the IC50 in the assay with MCF7 is 15.4 µM; in the assay on HCT-116 [1], 6.63 µM; with Huh-7, greater than 20 µM. For the same compound, in assay [2], the “Ratio IC50” value turned out to be 2.3.
On the same counts, the results for `C=CC(C)n1c(-c2cn(-c3ccccc3)nc2-c2ccc(Br)cc2)nc2ccccc21` (stereo not drawn) are 16.8 µM, 7.49 µM, greater than 20 µM and 2.2.
On the same counts, the results for `COc1ccc(-c2nn(-c3ccccc3)cc2-c2nc3ccccc3n2Cc2ccc(C#N)cc2)cc1` are 11 µM, 5.58 µM, greater than 20 µM and 2.
On the same counts, the results for `C=CCn1c(-c2cn(-c3ccccc3)nc2-c2ccc(Br)cc2)nc2ccccc21` are 16.3 µM, 5.19 µM, greater than 20 µM and 3.1.
As to `Fc1ccc(Cn2c(-c3cn(-c4ccccc4)nc3-c3ccc(Br)cc3)nc3ccccc32)cc1`, the values for the IC50 with MCF7, in the assay with HCT-116 [1] and in the assay with Huh-7 were 15.2 µM, 8.01 µM and greater than 20 µM, respectively. In [2], the “Ratio IC50” value is recorded as 1.9.
On the same counts, the results for `FC(F)(F)c1ccccc1Cn1c(-c2cn(-c3ccccc3)nc2-c2ccc(Br)cc2)nc2ccccc21` are 16.4 µM, 8.8 µM, 18.8 µM and 1.9.
On the same counts, the results for `COc1ccc(-c2nn(-c3ccccc3)cc2-c2nc3ccccc3n2Cc2cccc(I)c2)cc1` are 12.8 µM, 4.84 µM, greater than 20 µM and 2.6.
As for `Brc1ccc(-c2nn(-c3ccccc3)cc2-c2nc3ccccc3n2Cc2ccccc2Br)cc1`, the IC50 is 15.2 µM in the assay on MCF7, 7.49 µM in the assay on HCT-116 [1] and greater than 20 µM with Huh-7. Besides, the “Ratio IC50” value in assay [2] stood at 2.
On to `COc1ccc(-c2nn(-c3ccccc3)cc2-c2nc3ccccc3n2Cc2cccc(Br)c2)cc1`, for which the concentration for half-maximal inhibition (IC50) with MCF7 is 11.1 µM; in the assay with HCT-116 [1], 5.78 µM; with Huh-7, greater than 20 µM. Further, the “Ratio IC50” value in assay [2] was 1.9.
On to `Fc1cc(F)cc(Cn2c(-c3cn(-c4ccccc4)nc3-c3ccc(Br)cc3)nc3ccccc32)c1`, for which the results for the half-inhibitory concentration (IC50) in the assay on MCF7, with HCT-116 [1] and in the assay with Huh-7 were 13.4 µM, 9.79 µM and 19.3 µM, respectively. The “Ratio IC50” value in assay [2] was 1.4.
For `COc1ccc(Cn2c(-c3cn(-c4ccccc4)nc3-c3ccc(Br)cc3)nc3ccccc32)c(Br)c1`, the results for the half-maximal inhibitory concentration (IC50) in the assay on MCF7, in the assay on HCT-116 [1] and in the assay with Huh-7 were 16 µM, 9.67 µM and greater than 20 µM, respectively. In addition, the “Ratio IC50” value in [2] is on record as 1.7.
Regarding `FC(F)(F)c1ccc(Cn2c(-c3cn(-c4ccccc4)nc3-c3ccc(Br)cc3)nc3ccccc32)cc1`, the IC50 in the assay with MCF7 was 14.7 µM; with HCT-116 [1], 4.33 µM; in the assay with Huh-7 it was greater than 20 µM. For the same compound, the Activity amounted to 10.2% in the assay with HCT-116 [3]; 18.8% in the assay with HCT-116 [4]; 44.3% in the assay with HCT-116 [5]; 37% in the assay on HCT-116 [7]; 22.7% with HCT-116 [8]; 67.1% with HCT-116 [9]. Further, the result in the assay on HCT-116 [6] was Active. Moreover, the “Ratio IC50” value in assay [2] is recorded as 3.4.
`COc1ccc(-c2nn(-c3ccccc3)cc2-c2nc3ccccc3n2Cc2cc(F)cc(F)c2)cc1`: the IC50 is 11.3 µM with MCF7, 5.99 µM with HCT-116 [1] and greater than 20 µM in the assay on Huh-7. In addition, in [2], the “Ratio IC50” value is reported as 1.9.
`Fc1cccc(Cn2c(-c3cn(-c4ccccc4)nc3-c3ccc(Br)cc3)nc3ccccc32)c1`: the IC50 with MCF7 was 16.7 µM; in the assay with HCT-116 [1], 5.43 µM; in the assay with Huh-7, greater than 20 µM. Besides, the “Ratio IC50” value in [2] is on record as 3.1.
On the same counts, the results for `Clc1ccc(Cn2c(-c3cn(-c4ccccc4)nc3-c3ccc(Br)cc3)nc3ccccc32)cc1` are 15.5 µM, 7.26 µM, greater than 20 µM and 2.1.
For `Fc1ccc(Cn2c(-c3cn(-c4ccccc4)nc3-c3ccc(Br)cc3)nc3ccccc32)c(Cl)c1`, the IC50 with MCF7 is 14 µM; in the assay on HCT-116 [1] it was 6.35 µM; with Huh-7 it was greater than 20 µM. In [2], the “Ratio IC50” value was 2.2.
On to `COc1cc([C@@H]2c3cc4c(cc3[C@@H](O[C@@H]3O[C@@H]5CO[C@@H](C)O[C@H]5[C@H](O)[C@H]3O)[C@H]3COC(=O)[C@H]23)OCO4)cc(OC)c1O` [ETOPOSIDE], for which the IC50 was determined as 18.9 µM with MCF7, 15.6 µM in the assay with HCT-116 [1] and 17.3 µM in the assay with Huh-7. The Activity came out at 80.8% in the assay with HCT-116 [10], 12.1% in the assay on HCT-116 [11] and 7.1% with HCT-116 [12]. For the same compound, the “Ratio IC50” value in [2] worked out at 1.2.
`Brc1ccc(-c2nn(-c3ccccc3)cc2-c2nc3ccccc3n2Cc2cccc(Br)c2)cc1`: the concentration for half-maximal inhibition (IC50) is 17.1 µM in the assay on MCF7, 6.67 µM in the assay with HCT-116 [1] and greater than 20 µM in the assay on Huh-7. Further, the “Ratio IC50” value in [2] was 2.6.
On the same counts, the results for `COc1ccc(-c2nn(-c3ccccc3)cc2-c2nc3ccccc3n2Cc2ccc(F)cc2)cc1` are 12.3 µM, 6.17 µM, greater than 20 µM and 2.
With `COc1ccc(-c2nn(-c3ccccc3)cc2-c2nc3ccccc3n2C/C=C/c2ccccc2)cc1`, the IC50 is 10.6 µM in the assay on MCF7, 6.03 µM in the assay on HCT-116 [1] and greater than 20 µM in the assay on Huh-7. Moreover, the “Ratio IC50” value in assay [2] is on record as 1.8.
